Compound activity from PubChem BioAssay.
This is a sample that favours compounds with a hit; in the whole collection about 3.1% have one here.
PGC1a acetyl inh: PGC1a acetylation modulation, inhibitor mode; U2OS PGC1a acetylation, AlphaScreen anti-acetyl-lysine; with virally co-expressed GCN5 acetyltransferase; inhibition, % at 15.6 µM; 0.17% of 350,000 active;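 active = every replicate shows inhibition of at least 40%; inconclusive = mean inhibition at least 40% but some replicate below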;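 note: 0% = neutral control wells and 100% = positive control wells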
FGF22 binding: shifts melting point of recombinant human FGF22; Q9HCT0; activity (Tm shift, normalised), % at 9.99 µM; recombinant FGF22 thermal shift, SYPRO orange fluorescence; percent of sucrose octasulfate shift, DMSO zero; 1.5% of 340,000 active;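 active = mean Tm shift, scaled 0 neutral to 100 positive control, at about 1.3% or above, every replicate too, limit read from the data; inconclusive = no clear call, values can overlap the other calls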
Target sequence (Q9HCT0 whole entry, looked up): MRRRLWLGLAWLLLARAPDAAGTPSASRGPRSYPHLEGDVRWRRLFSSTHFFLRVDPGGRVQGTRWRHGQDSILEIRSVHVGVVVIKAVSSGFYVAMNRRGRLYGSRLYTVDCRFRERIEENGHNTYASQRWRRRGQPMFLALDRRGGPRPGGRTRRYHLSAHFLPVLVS
FN deposition inh: fibronectin deposition inhibition | AH1F fibroblasts, Alexa488-fibronectin deposition fluorescence, overnight | inhibition, % at 12.6 µM | 0.086% of 350,000 active | AID 743247;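 active = mean inhibition across replicates of 30% or more, regardless of how many single replicates reach that level; inconclusive = mean under 30% yet at least half of replicates reach 30%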;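 note: positive control wells lacked labelled fibronectin entirely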
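Schedule: 1 h cell adhesion before compound, then overnight fibronectin incubation; test system: AH1F fibroblast monolayer depositing Alexa488-labelled fibronectin into matrix; quantity: 10000 AH1F cells per well; probe or stimulus: fluorescent fibronectin at 24 nM final; signal: fluorescence, ex 485 nm, em 525 nm; evaluation: percent inhibition as loss of matrix-bound fibronectin fluorescence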
PAX8 reporter: PAX8 transcriptional activity inhibition | 1.2% of 360,000 active | AID 652154 | inhibition, % at 12.6 µM | RMG-I TPO-luciferase reporter, SteadyGlo, 24 h;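 active = mean replicate inhibition at least 60% with every replicate also reaching 60%; inconclusive = only one of the two criteria is met; inactive = mean below 60% and not all replicates reaching 60%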;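 note: luciferase light reporting Pax8 driven TPO promoter activity; plate controls were median of neutral control wells for no effect and mitoxantrone controls for full effect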
HIV Env fusion: blocks HIV Env-driven cell-cell fusion. HeLa-JRFL Env/CEM21 cell fusion, luciferase. inhibition, % at 12.3 µM. 1.1% of 360,000 active;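 active = mean replicate inhibition score of at least 50 and every replicate individually at or above 50; inconclusive = only one of the two criteria met; inactive = mean below 50 and not all replicates reaching 50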;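 note: 0% = plate neutral controls and 100% = maraviroc near 300 nM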
EWS-Fli block: blocks EWS/Fli oncoprotein-driven transcription. A673 NR0B1-luciferase reporter, viability-normalised. inhibition, % at 12.6 µM. 0.67% of 350,000 active;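 active = mean inhibition of at least 50% after viability correction, with every replicate also passing that limit; inconclusive = mean reaches 50% but only one of two replicates passes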;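 note: firefly luciferase signal divided by Alamar Blue viability fluorescence both relative to DMSO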
* = called active by the depositor; u = inconclusive; x = not tested or not shown; ! = a repeat was not active; [ ] = another dose, or the depositor's remark.

SMILES | PGC1a acetyl inh | FGF22 binding | FN deposition inh | PAX8 reporter | HIV Env fusion | EWS-Fli block
C[C@H](CO)N1C[C@H](C)[C@@H](CN(C)C(=O)Cc2ccccn2)Oc2ncc(C#CC3CCCCC3)cc2C1=O | -20 | 0 | -2 | -18 | 3[16.7 µM] | -15
CNC(=O)C[C@H]1CC[C@@H]2[C@H](COC[C@H](O)CN2S(=O)(=O)c2ccccc2Cl)O1 | 1 | 0 | 5 | x | x | x
C[C@@H]1CN([C@@H](C)CO)C(=O)c2cc(NS(=O)(=O)c3ccc(F)cc3)ccc2O[C@@H](C)CCCCO[C@@H]1CN(C)Cc1ccc(C(=O)O)cc1 | 8 | 0 | x | -8 | -9[16.7 µM] | -10
O=C(C[C@H]1C[C@H]2c3cc(NC(=O)C4CCC4)ccc3O[C@H]2[C@H](CO)O1)NCc1ccc2c(c1)OCO2 | -5 | 0 | 6 | 10 | 81*[16.7 µM] | -4
COc1ccc(/C=C/C(=O)c2ccc([N+](=O)[O-])o2)cc1OC | x | 0 | 35* | 112* | -143 | 62*
C/C=C/c1ccc([C@@H]2[C@H](CN(C)S(=O)(=O)c3ccccc3)N[C@@H]2CO)cc1 | -9 | x | -10 | 6 | x | -2
C[C@@H]1CN([C@@H](C)CO)C(=O)c2cccc(NC(=O)c3ccncc3)c2O[C@@H]1CN(C)S(=O)(=O)c1cccs1 | -1 | 0 | x | 98* | 3[16.7 µM] | 3
COc1cccc2c1-c1c(O)cccc1C2=O | x | 0 | 4 | -9 | -41 | -13
C#CCN(C[C@@H]1[C@@H](OC(=O)NC2CC2)[C@@H](OC(=O)NC2CC2)CN(C(=O)OC(C)C)N1C(=O)OC(C)C)S(=O)(=O)c1ccc(C)cc1 | 1 | 1 | -5 | -8 | 9 | 0
C[C@@H]1CN([C@H](C)CO)C(=O)c2cccc(NC(=O)c3ccncc3)c2O[C@@H]1CN(C)CC1CCCCC1 | x | x | -21 | -1 | -44[16.7 µM] | -5
O=C(Cc1csc(Nc2nc(=S)[nH]c3ccccc23)n1)NCc1ccc(Cl)cc1 | -6 | 0 | x | x | x | 19
C[C@H](CO)N1C[C@H](C)[C@H](CN(C)C(=O)Nc2ccc3c(c2)OCO3)Oc2ccc(NS(C)(=O)=O)cc2C1=O | -18 | 0 | x | x | x | -4
CCOC(=O)C1=C(CC)Nc2ccccc2N=C1NC(=O)Nc1ccc(Cl)c(Cl)c1 | 14 | x | -7 | 62* | 114* | x
Cc1ccccc1S(=O)(=O)N1C[C@@H]2C(C(=O)C[C@@H]3C(=O)N(C)C(=O)[C@@H]32)[C@@H]1c1ccc(Cl)cc1 (some centres undefined) | x | 0 | -4 | -14 | 61* | 1
Cc1cc(NC(=O)CCNS(=O)(=O)c2cc(Br)cnc2N)ccc1Br | 5 | x | -5 | x | 59* | x
C[C@@H]1CCCCO[C@H](CN(C)S(=O)(=O)c2ccc(F)cc2)[C@@H](C)CN([C@@H](C)CO)C(=O)c2cc(NS(=O)(=O)c3ccccc3)ccc2O1 | 2 | 0 | x | 4 | -53[16.7 µM] | -2
Cc1ccc(NC(=O)c2c(C(F)(F)F)nn(C)c2SCc2cccc(C(F)(F)F)c2)cc1C | x | x | -9 | -44 | 87* | x
CCc1ccc([C@@H]2CC(=O)[C@@H]3CN(S(=O)(=O)c4ccc(Cl)cc4)[C@H](c4ccc(C)cc4)C[C@@H]3N2S(=O)(=O)c2ccc(C)cc2)cc1 | -2 | 0 | -2 | 14 | x | -6
CN(CC(=O)NCCc1ccc(S(N)(=O)=O)cc1)CC(=O)Nc1ccccc1Cl | 5 | 0 | 4 | 11 | x | -1
CS(=O)(=O)Nc1ccc2c(c1)[C@H]1C[C@@H](CC(=O)N3CCCCC3)O[C@H](CO)[C@H]1O2 | 4 | 0 | 4 | 3 | x | -2
COc1ccc(C2N(S(=O)(=O)c3ccc(C)cc3)CCN2S(=O)(=O)c2ccc(C)cc2)cc1 | x | x | 3 | x | 105* | x
CC(C)CCN1CCN(Cc2cccs2)CC1CCO (centres undefined) | x | 43* | 0 | 6 | -2 | 1
Nc1ccn([C@@H]2O[C@H](CO)[C@@H](O)[C@@H]2O)c(=O)n1 | 3 | 0 | -3 | 36 | 47 | 43
O=C(COC(=O)c1c2c(nc3ccccc13)/C(=C\c1cccs1)CCC2)Nc1ccccc1 | x | 0 | 17 | 86* | x | -16
C[C@H]1CN([C@@H](C)CO)C(=O)c2cccc(NS(=O)(=O)c3ccc(Cl)cc3)c2O[C@@H]1CN(C)Cc1ccc(C(F)(F)F)cc1 | -11 | 0 | -2 | x | 57*[16.7 µM] | 5
SMILES | PGC1a acetyl inh | FGF22 binding | FN deposition inh | PAX8 reporter | HIV Env fusion | EWS-Fli block
C[C@H](CO)N1C[C@H](C)[C@H](CN(C)CC2CCCCC2)OCCCC[C@H](C)Oc2ccc(NS(=O)(=O)c3ccc(Cl)cc3)cc2C1=O | 8 | 0 | x | 29 | 9[16.7 µM] | 65*
COc1ccc(S(=O)(=O)Nc2ccc3c(c2)CC(=O)N([C@@H](C)CO)C[C@H](C)[C@H](CN(C)S(=O)(=O)c2ccc(F)cc2)O3)cc1 | 6 | 0 | x | -4 | 66*[16.7 µM] | 2
Fc1ccccc1-c1nc(-c2ccccc2)no1 | 3 | x | 0 | -115 | -403 | x
COc1ccc(S(=O)(=O)N(C)C[C@@H]2OCCCC[C@H](C)Oc3ccc(NS(C)(=O)=O)cc3C(=O)N([C@H](C)CO)C[C@H]2C)cc1 | -8 | 0 | x | 8 | 2[16.7 µM] | -12
O=C(CN1CCN(S(=O)(=O)c2ccccc2[N+](=O)[O-])CC1)NC(=O)NCc1ccco1 | x | 43* | 2 | -14 | -19 | 14
C[C@@H]1CN([C@@H](C)CO)C(=O)c2cc(-c3ccccc3)cnc2O[C@@H]1CN(C)Cc1ccccn1 | -13 | -1 | -5 | -2 | -20[16.7 µM] | -10
Cc1noc(C)c1S(=O)(=O)Nc1ccc2c(c1)C(=O)N([C@H](C)CO)C[C@@H](C)[C@@H](CN(C)Cc1ccc(Oc3ccccc3)cc1)O2 | -12 | 0 | x | x | x | 67*
COc1ccc(CCn2c(N)c(S(=O)(=O)c3cccs3)c3nc4ccccc4nc32)cc1OC | 2 | 0 | x | x | x | -2
O=C(/C=C/c1ccc([N+](=O)[O-])cc1)OCc1cnc(-c2ccccc2)o1 | x | 44* | 2 | 4 | 0 | 0
COc1cc(OC)c2ccc(=O)oc2c1C(CC(=O)N1CCOCC1)c1ccc(N(C)C)cc1 (centres undefined) | x | x | 31* | -5 | 15 | 3
CCCNC(=O)[C@@H]1[C@@H](CO)[C@@H]2Cn3c(ccc(/C=C/c4ccccc4)c3=O)[C@H]1N2C(=O)c1cccnc1 | x | 0 | x | -12 | x | -7
CC(c1ccon1)N(C)C(=O)CCc1nnc(C2(c3ccc(Cl)cc3)CCC2)o1 (centres undefined) | x | 43* | 0 | -16 | -14 | -11
O=S(=O)(c1ccc(Cl)cc1Cl)n1ccc2cccnc21 | x | 43* | -13 | 2 | 6 | -13
c1ccc(N2CCN(c3ccccc3)C2c2cccnc2)cc1 | -5 | x | x | x | x | x
CC1(C)CC(=O)C2=C(C1)NC1=C(C(=O)c3ccccc31)C2c1ccccc1 (centres undefined) | x | 0 | -5 | 17 | 6 | 9
C[C@H](CO)N1C[C@H](C)[C@H](CN(C)Cc2ccccc2)OCCCC[C@H](C)Oc2ccc(NC(=O)Nc3ccccc3)cc2C1=O | -4 | 0 | 5 | -5 | 75*[16.7 µM] | -1
CCCCCCCCCCCCCCCC[n+]1ccccc1 | 9 | 0 | 29 | 95* | -14 | 60*
